What all share (assay type): functional
Assay [1] relates to MDA-MB-231. In words: Antiproliferative activity against human MDA-MB-231 cells assessed as growth inhibition incubated for 72 hrs by MTT assay. (In general: Tetrazolium assays rely on reduction of a dye to a coloured formazan, in cell work by metabolically active cells.)
In assay [2] the test system is NCI-H322M. In words: Antiproliferative activity against human NCI-H322M cells assessed as growth inhibition incubated for 72 hrs by MTT assay.
Assay [3] relates to DU-145. In words: Antiproliferative activity against human DU-145 cells assessed as growth inhibition incubated for 72 hrs by MTT assay.
Assay [4] has as its system PC-3. In words: Antiproliferative activity against human PC-3 cells assessed as growth inhibition incubated for 72 hrs by MTT assay.
In assay [5] the test system is SK-MEL-2. In words: Antiproliferative activity against human SK-MEL-2 cells assessed as growth inhibition incubated for 72 hrs by MTT assay.
Assay [6] has as its system OVCAR-4. In words: Antiproliferative activity against human OVCAR-4 cells assessed as growth inhibition incubated for 72 hrs by MTT assay.
Assay [7] relates to CAKI-1. Kind of assay: Antiproliferative activity against human CAKI-1 cells assessed as growth inhibition incubated for 72 hrs by MTT assay.
For assay [8], the system named is SU-DHL10. In words: Antiproliferative activity against human SU-DHL-10 cells assessed as reduction in cell proliferation at 1 uM measured after 72 hrs by MTT assay relative to control. More on the design: scale not given: the % may be the effect or the level left. In outline:
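Single-dose 1 μM screen in lymphoma cells (RPMI-1640, 20% FBS; 5,000–10,000 cells/well), 72 h at 37 °C, 5% CO2, DMSO ≤0.1%. MTT for 4 h, SDS lysis, absorbance at 570 nm. Proliferation expressed as percent of untreated control.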

Assay [9] has as its system SR. Kind of assay: Antiproliferative activity against human SR cells assessed as growth inhibition incubated for 72 hrs by MTT assay.
The subject of assay [10] is TK-10. Kind of assay: Antiproliferative activity against human TK-10 cells assessed as growth inhibition incubated for 72 hrs by MTT assay.
Assay [11] has as its system UACC-257. Kind of assay: Antiproliferative activity against human UACC-257 cells assessed as growth inhibition incubated for 72 hrs by assay.
Assay [12] concerns SK-MEL-28. In words: Antiproliferative activity against human SK-MEL-28 cells assessed as growth inhibition incubated for 72 hrs by MTT assay.

As for `COc1ccc(Cn2cc3c(c2-c2cc(OC)c(OC)c(OC)c2)CCCc2cnoc2-3)cc1`, the GI50 in assay [1] is 2.54 µM; in assay [2], 3.28 µM; in [3], 4.11 µM; in assay [4], 0.85 µM; in assay [5], 1.61 µM; in [6], 4.97 µM. Also, the values for the GI50 in assay [7] and in assay [9] were 0.49 µM and 0.36 µM, respectively. For the same compound, the Activity in assay [8] is recorded as greater than 50%.

In the case of `COc1ccc(Cn2cc3c(c2-c2cc(OC)c(OC)c(OC)c2)CCCc2cnoc2-3)cc1N`, the concentration for 50% growth inhibition (GI50) in [10] stood at 96.6 µM; in assay [1] it was 1.15 µM; in [11], 0.58 µM; in assay [2], 0.84 µM; in assay [3], 0.84 µM; in assay [4], 0.43 µM. Further, the GI50 in assay [12] is 2.93 µM; in [7], 0.58 µM; in assay [9], 0.36 µM. Moreover, the Activity in assay [8] is given as greater than 50%.

The GI50 is the concentration at which growth is held to half of that of the control.

Values taken from ChEMBL document CHEMBL5321217, “Identification of pyrrolo[3',4':3,4]cyclohepta[1,2-d][1,2]oxazoles as promising new candidates for the treatment of lymphomas” (Eur J Med Chem, 2023).
